Compound activity deposited in PubChem BioAssay by The Scripps Research Institute Molecular Screening Center.
GPR7 antag – GPR7 receptor antagonists, primary screen, cell-based, fluorescence, single concentration. GPR7-expressing cells, fluorescence antagonist assay. inhibition, % at 4.4 µM. actives 1.1% (n = 290,000); in the data active = inhibition above about 16%, passing the limit was not always enough;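 also: cells stimulated with the agonist NPW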
OX1R antag-1 – OX1R (HCRTR1) antagonists, primary screen, fluorescence, CHO/OX1R cells, Fluo-8 calcium, orexin A; Orexin/Hypocretin receptor type 1 (Homo sapiens), O43613; Fluo-8 calcium fluorescence; inhibition, % at 5 µM; actives 0.43% (n = 330,000);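 active = inhibition above its plate's threshold, mean inhibition of all tested compounds on the plate plus 3 SD, cut at about 37% in these data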
Target sequence (O43613 whole entry, looked up): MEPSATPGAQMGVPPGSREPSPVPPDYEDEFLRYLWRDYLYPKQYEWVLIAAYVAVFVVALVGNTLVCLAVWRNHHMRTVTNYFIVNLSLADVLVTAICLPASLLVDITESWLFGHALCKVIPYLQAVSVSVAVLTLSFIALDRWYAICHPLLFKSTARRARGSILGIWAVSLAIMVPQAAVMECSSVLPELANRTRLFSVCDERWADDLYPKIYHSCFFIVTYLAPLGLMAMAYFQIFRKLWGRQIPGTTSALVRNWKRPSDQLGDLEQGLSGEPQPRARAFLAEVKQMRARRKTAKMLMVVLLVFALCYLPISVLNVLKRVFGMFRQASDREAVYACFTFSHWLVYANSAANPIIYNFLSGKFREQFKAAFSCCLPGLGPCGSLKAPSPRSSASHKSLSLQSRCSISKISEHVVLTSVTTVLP
TAAR1 antagonist – human TAAR1 antagonists, primary screen, Fluo-8 calcium fluorescence, CHO RD-HGA16 cells; Trace amine-associated receptor 1 (Homo sapiens), Q96RJ0; antagonist; inhibition, % at 3 µM; actives 1.5% (n = 360,000);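 active = inhibition above a per-plate cutoff, the mean inhibition of test compounds on that plate plus 3 SD, cut at about 49% in these data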
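System: CHO RD-HGA16 cells bearing hTAAR1. Reagent: EC80 β-phenethylamine stimulus. Schedule: seeding 17-24 h prior, 75-min 37 °C, 30-min RT dye loading. Signal: Fluo-8 intracellular calcium dye fluorescence, real-time kinetic reads. Read-out: % inhibition from peak post-agonist over basal fluorescence ratio. Benchmarks: vehicle wells and EC80 agonist wells. Replicates: n of 1.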
TAAR1 ag – human TAAR1 agonists, primary screen, Fluo-8 calcium fluorescence, CHO RD-HGA16 cells; activation, % at 3 µM; vehicle wells 0%, saturating PEA agonist 100%; actives 0.99% (n = 360,000); Trace amine-associated receptor 1 (Homo sapiens), Q96RJ0;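 active = activation above the mean activation of all test compounds in the run plus 3 SD, cut at about 38% in these data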
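System: CHO-derived RD-HGA16 cells with stable Gα16 and human TAAR1. Times: 17-24 h plating, Fluo-8 75 min 37 °C, 30 min RT. Measured by: calcium-sensitive Fluo-8 signal, excitation 470-495, emission 515-575 nm. Read-out basis: % activation relative to PEA EC100 response. Control set: DMSO and PEA EC100. Repeats: no replicates (n 1).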
OX1R antag-2 – antagonists of human orexin 1 receptor (OX1R). actives 1.8% (n = 330,000). Orexin/Hypocretin receptor type 1 (Homo sapiens), O43613. OX1R-expressing cells, FRET antagonist read-out. inhibition, % at 6.6 µM; in the data active = inhibition mostly above about 38%, no sharp cut-off; inactive = mostly below about 40%
CHO parental Ca – ATP-evoked calcium signal inhibitors, parental CHO, primary screen, counter-screen for OX1R antagonist project, cell-based, fluorescence, Fluo-8 calcium dye; actives 0.63% (n = 330,000); inhibition, % at 5.6 µM; parental CHO-K1, ATP-induced calcium, Fluo-8 fluorescence;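 active = inhibition above that plate's mean sample inhibition plus 3 SD, cut at about 26% in these data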
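Material – parental CHO cells · Reagent – ATP stimulus · Compound – single nominal dose of 5.6 µM per compound · Detection – Fluo-8 fluorescence · Read-out basis – percent inhibition of calcium signal · Controls – ATP-challenged DMSO wells low, unchallenged DMSO wells high · Repeats – no replicates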
Each line names hits and unclear results; the compound was inactive in the other large screens. Sampled rows, rich in hits. Any-hit rate of the full collection: about 4.5%.

CN(C(=O)C1CCCN(c2ncnc3c2nc2n3CCCCC2)C1)c1cccc(Cl)c1 (stereo not drawn)	OX1R antag-2 40
CN(C)S(=O)(=O)c1ccc(S(=O)(=O)N2CCCC(C(=O)NC3CCCC3)C2)cc1 (stereo not drawn)	none
CC(C)(C)NCCC(O)c1cc(C(F)(F)F)nc2c(C(F)(F)F)cccc12 (stereo not drawn)	TAAR1 ag 38 (no result: GPR7 antag, OX1R antag-1, OX1R antag-2, CHO parental Ca)
c1ccc(CN(Cc2ccccc2)c2ncnc3c2nnn3Cc2ccccc2)cc1	none
CC(C)CC(C(=O)O)N1C(=O)C2C3C=CC(C2C1=O)C1C(=O)N(C(CC(C)C)C(=O)O)C(=O)C31 (stereo not drawn)	none
O=C(CCc1nc2ccccc2c(=O)[nH]1)NNC(=O)c1ccc(F)cc1	none (no result: GPR7 antag)
Cc1cc(C)n(C(=O)c2cccc(S(=O)(=O)N3CCCC3)c2)n1	GPR7 antag 20.8
COc1ccc(O)c(/C=N/Nc2nc3ccccc3[nH]2)c1	TAAR1 ag 42
Cc1ccc(-c2c(NCCc3ccccc3)c(=O)c2=O)cc1	none
COc1cccc(NC(=O)CN(C)C(=O)c2cc3c(s2)CCC3)c1	none (no result: GPR7 antag)
CCOc1ccc(C2CC(c3cccc(Cl)c3)n3nc(N)nc3N2)cc1 (stereo not drawn)	none
O=C(CN1C(=O)c2cccc3cccc(c23)C1=O)N1CCCCCC1	OX1R antag-2 56
Cc1cc(Cl)c2oc(C(=O)N3CCN(C(=O)c4ccco4)CC3)c(C)c2c1	none
COC(=O)C(Cc1ccccc1)NC(=O)CC(C)CC(=O)Nc1ccc(C)cc1 (stereo not drawn)	none
N#CC1=C(N)Nc2ncnn2C1c1ccc([N+](=O)[O-])cc1 (stereo not drawn)	OX1R antag-2 69
O=C(NCCSc1c[nH]c2ccccc12)c1ccc(Br)o1	none
C[N+]1(CC(=O)NNc2c3ccccc3nc3ccccc23)CCOCC1	OX1R antag-2 44
Cc1ccc(-c2csc(=Nc3cccnc3)n2CCCN2CCCC2=O)cc1C	OX1R antag-2 64
COc1ccc2oc(=N)c(C(=O)Nc3ccccc3)cc2c1	OX1R antag-2 76
Cc1ccc(SC[C@H](Cc2ccccc2)N2CCN(CC(C)C)CCC2=O)cc1	none (no result: GPR7 antag)
Cc1[nH]c2ccccc2c1CC(=O)Nc1ccc(Nc2cccnc2)c(-c2ccc(OC(F)(F)F)cc2)c1	none (no result: GPR7 antag, OX1R antag-1, OX1R antag-2, CHO parental Ca)
O=C(OCCCN=C1NS(=O)(=O)c2ccccc21)c1ccc([N+](=O)[O-])cc1	OX1R antag-2 51
CCOC(=O)c1c(NC(=O)CSc2nnc(-c3c[nH]c4ccccc34)n2CCOC)sc2c1CCCC2	OX1R antag-2 40.7
COc1ccc(CCn2c(=N)c(C(=O)NCCN3CCOCC3)cc3c(=O)n4ccccc4nc32)cc1OC	OX1R antag-2 50
COc1ccc(NC(=O)c2cc(-c3cccs3)on2)cc1OC	TAAR1 ag 42
CSc1cccc(N2CC(C(=O)N(Cc3nnc(-c4ccccc4Cl)o3)C3CC3)CC2=O)c1 (stereo not drawn)	OX1R antag-2 58
C=CCN(CC=C)CCOc1ccc2ccccc2c1	TAAR1 ag 39
COc1ccc(S(=O)(=O)N2CCN(C(=O)C3COc4ccccc4O3)CC2)cc1 (stereo not drawn)	none (no result: GPR7 antag)
Cc1csc(NC(=O)c2cccc(S(=O)(=O)N3CCCCC3)c2)n1	none
OC(COc1ccc(Cl)cc1)CN1CCC(Cc2ccccc2)CC1 (stereo not drawn)	TAAR1 ag 41
Cc1noc(C)c1S(=O)(=O)NC(=O)C1(C)CCN1C(=O)Cc1ccc(Cl)cc1Cl (stereo not drawn)	none (no result: GPR7 antag, OX1R antag-1, OX1R antag-2, CHO parental Ca)
CN(CC(=O)Nc1ccccc1C(F)(F)F)C(=O)CCc1nc2sc3c(c2c(=O)[nH]1)CCCC3	none
COCCOc1cc(NCc2ccccc2)c2ncn(C(C)C)c2c1	none (no result: GPR7 antag)
C=CCN(c1ccccc1)S(=O)(=O)c1cccc(C(=O)NC2CCC(O)CC2)c1 (stereo not drawn)	none (no result: GPR7 antag)
CCOC(=O)N1CCC(N2C(=O)c3ccccc3C2Nc2c(C)cccc2C)CC1 (stereo not drawn)	GPR7 antag 15.9
O=C(COC(=O)C1CC2C=CC1C2)Nc1cccc(S(=O)(=O)N2CCCCCC2)c1 (stereo not drawn)	TAAR1 antagonist 67.7, CHO parental Ca 33.0
CN1CCN(C(=O)c2cccc(S(=O)(=O)N3CCCC3)c2)CC1	none (no result: GPR7 antag)
COc1c([N+](=O)[O-])cc(C(=O)NNC(=O)c2ccc(C)cc2)cc1[N+](=O)[O-]	OX1R antag-2 46
N#CC1=C(N)N2C(=C(C#N)C13CCCCC3)SC1CCCCC12O (stereo not drawn)	CHO parental Ca 33
CCC1(c2ccccc2)NC(=O)N(CC(=O)Nc2ccccc2N2CCCC2)C1=O (stereo not drawn)	TAAR1 ag 39 (no result: GPR7 antag)
Cc1cc(C(=O)CSc2nnc(-c3ccco3)o2)c(C)n1CC1COc2ccccc2O1 (stereo not drawn)	GPR7 antag 20 (no result: OX1R antag-1, OX1R antag-2, CHO parental Ca)
Cc1cc(F)ccc1-c1cc(C(=O)N2CCN(c3ccncc3)CC2)[nH]n1	none (no result: GPR7 antag, OX1R antag-1, OX1R antag-2, CHO parental Ca)
